Only some compounds are listed: those with a hit (about 4.8% of all), similar ones and a draw of the others.
T cruzi inh = inhibitors of intracellular T. cruzi growth, primary screen, luminescence, NIH3T3 host cells; inhibition, % (no concentration beside the values); T. cruzi beta-gal in NIH3T3, 90 h; AID 1885, 2009; 300,000 compounds, 1.4% hits;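 active = mean inhibition across valid replicates above about 55%, limit read from the data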;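 also: signal also drops with host cell toxicity which is not excluded here; 0% = plate median of DMSO wells and 100% = zero luminescence signal; higher percent means less beta-gal luminescence so fewer parasites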
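Material: NIH/3T3 host cells with β-galactosidase reporter T. cruzi; Input: 5,000 host fibroblasts per well; Medium: DMEM, 2% fetal bovine serum; Compound: 50 nL DMSO compound solution per well; Schedule: 3 h host attachment, then at least 90 h co-culture; Detection: luminescent β-galactosidase signal after 60 min lysis.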
CSC inhib = cancer stem cell viability inhibitors, primary screen, luminescence. cancer stem cell-like cells viability. 300,000 compounds, 1.1% hits. inhibition, % at 7.5 µM; in the data active = inhibition above about 75%; tested in HMLE shEcad cells
SUMO Mot1 rescue = yeast Mot1-301 growth rescue at high temperature, primary screen, SUMOylation pathway inhibitor project, S. cerevisiae, ATP luminescence, 38.5C. growth rescue, % at 18.8 µM. S. cerevisiae Mot1-301 growth rescue; percent above DMSO median, 100 means doubled. AID 2716, 2010. 320,000 compounds, 1% hits;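 active = every valid replicate shows activation above 250% relative to neutral control wells; inactive = the rest, any valid replicate at or below 250%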;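 also: OY570 slx delta 5 strain wells were the positive control but not used for scaling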
Beta apoptosis = inhibitors of cytokine-induced beta cell apoptosis, primary screen, luminescence; INS-1E cytokine-induced death, ATP luminescence, 48 h; percent of positive-control rescue, neutral wells zero; protection from apoptosis, % (no concentration beside the values); 300,000 compounds, 0.8% hits;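 active = Every replicate reaches about 75%, or at least half do and their mean reaches it too, limit read from the data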;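 also: 0% = cytokine-treated negative control wells and 100% = positive control rescue; higher means more ATP so stronger rescue from cytokine killing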
WT yeast gro inh = growth inhibition of WT strain, primary screen, mitochondrial fusion inhibitor project, WT and mutant strains, chemical genetic; mitochondrial fusion phenotypic screen; inhibition, % at 10 µM; 190,000 compounds, 2.1% hits; in the data active = inhibition above about 58%; tested in S. cerevisiae
Efflux pump mplx = inhibitors of Candida efflux pumps in yeast, primary screen, S. cerevisiae, Nile Red, multiplex | S. cerevisiae Candida pump triplex | 330,000 compounds, 0.44% hits | inhibition, % at 10 µM;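 active = plate passing quality check with inhibition over a set limit, or well fluorescence over plate mean plus 4 SD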;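 also: Nile Red retained in pooled yeast measured as flow cytometry median fluorescence; 0% = buffer negative control and 100% = Enniatin B positive control; higher means more Nile Red kept so more efflux inhibition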
Cmpd fluor yeast = compound fluorescence in yeast efflux pump counter-screen; shares compounds with Efflux pump mplx; S. cerevisiae AD/pABC3, flow cytometry; fluorescence ratio to DMSO, % at 10 µM; 1,700 compounds, 4% hits;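 active = fluorescence ratio to DMSO above its plate's cutoff, the plate mean ratio plus 5 SD, cut at about 210% in these data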;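 also: unstained yeast with no Nile Red so the signal is compound autofluorescence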
Mdr1 pump inh = inhibitors of Candida albicans Mdr1 efflux, confirmation, flow cytometry, singleplex, Cherry Pick1 set. S. cerevisiae AD/CaMDR1, Nile Red efflux. 1,700 compounds, 1% hits. shares compounds with Efflux pump mplx. inhibition, % at 10 µM; in the data active = inhibition above about 26%;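 also: 0% = DMSO vehicle and 100% = reference inhibitor; higher means more Nile Red retained so more efflux inhibition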
CaCdr2 efflux inh = inhibitors of Candida albicans Cdr2 efflux pump, confirmation, S. cerevisiae AD/CaCDR2, flow cytometry, cherry pick 1, singleplex | shares compounds with Efflux pump mplx | 1,700 compounds, 4% hits | Nile Red retention ratio vs DMSO, % at 10 µM | Nile Red retention; in the data active = Nile Red retention ratio vs DMSO above about 190%;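 also: higher ratio means more blocking of Cdr2 efflux of the dye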
CaCdr1 efflux inh = inhibitors of Candida albicans Cdr1 efflux pump, confirmation, S. cerevisiae AD/CaCDR1, flow cytometry, cherry pick 1, singleplex; shares compounds with Efflux pump mplx; Nile Red efflux; inhibition, % at 10 µM; 1,700 compounds, 1% hits; AID 588522, 2011;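 active = inhibition above the screen-wide mean plus twice its standard deviation, cut at about 32% in these data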
An asterisk follows results filed as active; . = not tested or not shown; + = active, no number.

SMILES | T cruzi inh | CSC inhib | SUMO Mot1 rescue | Beta apoptosis | WT yeast gro inh | Efflux pump mplx | Cmpd fluor yeast | Mdr1 pump inh | CaCdr2 efflux inh | CaCdr1 efflux inh
NN/C(=C\[N+](=O)[O-])Nc1ccc(Cl)cc1 | -39 | 54 | 20 | 3 | 56 | 0 | . | . | . | .
Nc1ccccc1C(=O)NCCCN1CCN(c2cccc(Cl)c2)CC1 | 13 | 14 | -21 | 3 | . | 0 | . | . | . | .
CCOc1ccc(NC(=O)NC2CCCc3ccccc32)cc1 (stereo not given) | 11 | -1 | 6 | 1 | . | 6.5* | 103 | 0 | 109 | 0
CCCCOc1ccc(-c2cn3ccccc3n2)cc1[N+](=O)[O-] | 11 | 36 | -15 | 11 | 38 | 0 | . | . | . | .
COc1ccc(/C=C/C(=O)Nc2cccc(S(=O)(=O)N3CCCC3)c2)cc1OC | -8 | 8 | 110 | 3 | 6 | 1.1* | 108 | 0 | 88 | 0
O=C(COc1ccc(Cl)cc1Cl)NC1CCSC1=O (stereo not given) | -11 | 1 | 101 | -3 | -1 | 1.7* | 98 | 0 | 106 | 0
COc1cccc(CNS(=O)(=O)c2ccc3c(c2)CCN3C(=O)C2CC2)c1 | 3 | 6 | . | 3 | -6 | 0 | . | . | . | .
Cc1ccsc1CN(C)C(=O)C(NC(=O)c1cccc(S(=O)(=O)N2CCOCC2)c1)C(C)C (stereo not given) | . | -13 | 22 | 1 | . | 0 | . | . | . | .
Cc1ccccc1CSCC(=O)NC(=O)NCc1ccco1 | 2 | . | -1 | . | 9 | 0 | . | . | . | .
COc1cccc(C(=O)O/N=C(\N)c2ccncc2)c1OC | 6 | -6 | 0 | -2 | -5 | 13* | 98 | 0 | 107 | 0
O=C(Oc1ccc(/C=N/NC(=O)c2ccccn2)cc1)c1ccc(Br)cc1 | 6 | 3 | -6 | -4 | . | 7.2* | 101 | 0 | 102 | 0
COC(=O)c1nn(-c2ccc(OC)cc2)c(=O)cc1O | 2 | 14 | 482 | -5 | 2 | 0 | . | . | . | .
O=C(O)CCc1nn2c3ccccc3n(CC(=O)c3cccs3)c2nc1=O | -8 | 6 | 7 | 1 | 5 | 0 | . | . | . | .
O=C(c1ccc2c(c1)OCO2)N1CCC2(CC1)Oc1ccc(F)cc1C(=O)C21CC(c2ccc(Cl)cc2)=NO1 (stereo not given) | 17 | 25 | -11 | 0 | . | 23* | 107 | 26* | 110 | 1
COc1cc(C2NC(=S)NC3=C2CCc2ccccc23)cc(OC)c1OC (stereo not given) | -3 | -10 | -6 | -4 | -4 | 0 | . | . | . | .
O=C(NNC(=O)C1CCN(C(=O)Nc2ccccc2)CC1)c1ccc(F)cc1 | . | -7 | 8 | 2 | . | 0 | . | . | . | .
Cc1cc(C)c2nc(-n3nc(C)cc3N)cc(C)c2c1 | 5 | 3 | 9 | 1 | 27 | 2.0* | 90 | 0 | 95 | 0
N#CCSc1nc2c(sc(=S)n2Cc2ccco2)c(=O)n1-c1ccc(F)cc1 | 42 | 6 | 19 | 9 | -3 | 5.9* | 111 | 0 | 116 | 0
CCOC(=O)[C@@H]1[C@H]2COc3cc(OC)ccc3[C@@H]2N2C(=O)N(c3ccc(C(F)(F)F)cc3)C(=O)[C@@]12C | -6 | -16 | 22 | -8 | . | 0 | . | . | . | .
O=C(OCc1cc(Cl)ccc1OC(F)F)c1ccc([N+](=O)[O-])o1 | -1 | 3 | 6 | -6 | . | 0 | . | . | . | .
COc1ccccc1S(=O)(=O)CC(O)COc1ccc(C#N)cc1 (stereo not given) | -5 | 10 | 3 | 1 | 12 | 0 | . | . | . | .
CCOc1ccc(/C(O)=C2/C(=O)C(=O)N(CCN(C)C)C2c2ccccc2)cc1Cl (stereo not given) | -12 | -12 | -3 | -2 | 4 | 8.9* | 103 | 0 | 97 | 0
N#CCCn1cc(/C=C(\C#N)c2nc3ccccc3s2)c(-c2ccc(F)cc2)n1 | 29 | 1 | . | 11 | -9 | 1 | 82 | 0 | 100 | 0
COc1ccc(CCNC(=O)C2=CCN(S(=O)(=O)c3ccc(F)cc3)CC2)cc1OC | 8 | 6 | 60 | 0 | . | 0.4* | 117 | 0 | 108 | 0
O=C1CC(C(F)(F)F)=NN1 | -20 | -8 | -7 | -5 | . | 0 | . | . | . | .
SMILES | T cruzi inh | CSC inhib | SUMO Mot1 rescue | Beta apoptosis | WT yeast gro inh | Efflux pump mplx | Cmpd fluor yeast | Mdr1 pump inh | CaCdr2 efflux inh | CaCdr1 efflux inh
c1ccc(-c2ccc3c(c2)c2c4n3CCN=C4CCC2)cc1 | -2 | . | 129 | 3 | 4 | 0.3* | 103 | 0 | 106 | 0
O=C(Nc1ccccc1Cc1ccccc1)c1ccccc1F | -4 | -31 | -9 | -4 | . | 0 | . | . | . | .
CCC(C)NC(=O)c1ccc(CSc2nc3ccncc3n2Cc2ccc(F)cc2)cc1 (stereo not given) | -6 | -6 | 9 | 3 | -10 | 0 | 110 | 0 | 92 | 0
Cc1sc(NC(=O)C2CSC3(C)CCC(=O)N23)nc1-c1ccccc1 (stereo not given) | 12 | 8 | 57 | 1 | . | 0 | . | . | . | .
O=C(NCC(c1cccs1)N1CCOCC1)c1ccc(Cl)c(S(=O)(=O)N2CCOCC2)c1 (stereo not given) | 4 | 8 | 25 | -2 | . | 1.1* | 102 | 0 | 97 | 0
COc1ccc2cc3cc(C(=O)N4CCN(Cc5ccc6c(c5)OCO6)CC4)oc3nc2c1 | 21 | 8 | 8 | -5 | -2 | 0.6* | 97 | 0 | 100 | 0
N#C/C(=C\c1ccco1)C(=O)Nc1cccc2ncccc12 | -17 | 3 | 167 | -3 | -5 | 0 | 95 | 0 | 105 | 0
Cc1ccc(CCNC(=O)CCNS(=O)(=O)c2ccc3c(c2)c(=O)n(C)c(=O)n3C)cc1 | -43 | -2 | 8 | -5 | 21 | 9.0* | 100 | 0 | 89 | 0
O=C1c2cccc3c([N+](=O)[O-])ccc(c23)C(=O)N1c1ccc(Cl)cn1 | 31 | 112* | 160 | 29 | -2 | 2.1* | 265* | 1 | 177 | 0
NC(=O)Nc1ccc(C(=O)OCC(=O)N2CCc3ccccc3C2)cc1 | . | . | 7 | -9 | . | 0 | . | . | . | .
COc1ccccc1CC(NC(C)=O)C(=O)NC1CCN(C(=O)c2ccc(C)cc2)CC1 (stereo not given) | -12 | -16 | 3 | 3 | . | 0 | . | . | . | .
COc1ccc(C2c3ccc4ccccc4c3Oc3ncn(CCN4CCOCC4)c(=N)c32)cc1 (stereo not given) | 36 | 10 | -23 | . | -23 | 1.0* | 108 | 0 | 112 | 0
